Laboratory results as given in ChEMBL document CHEMBL1125639, “Synthesis and resolution of (+-)-7-chloro-8-hydroxy-1-(3'-iodophenyl)-3-methyl-2,3,4,5-tetrahydro- 1H-3- benzazepine (TISCH): a high affinity and selective iodinated ligand for CNS D1 dopamine receptor” (J Med Chem, 1991).
Where “and” joins values, the source holds several entries; their conditions need not be identical. Equal values may be shown once.

Tests used:
Rattus norvegicus [1] = experiment: Biodistribution of compound in rats spleen after an intravenous injection was measured at 4 hr; format: ADME, organism-based; details: in vivo
In short: (§1)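 Male Sprague-Dawley rats (225-300 g), free access to food and water. Under ether anesthesia, given 0.2 mL saline containing 125I-labelled ligand (2-5 μCi, ~2200 Ci/mmol) into the femoral vein. Killed by cardiac excision at set times. Organs removed, weighed and gamma-counted. % dose/organ is taken against diluted injectate aliquots, with blood and muscle assumed to be 7% and 40% of body weight. Mean of 3 rats ± std dev.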

Rattus norvegicus [2] = experiment: Ratio of regional brain distribution in striatum to that of cerebellum at 4 hr after intravenous injection; format: ADME, organism-based; details: in vivo
In short: (§2)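 After femoral-vein injection of [125I]-labeled ligand (2-5 μCi, ~2200 Ci/mmol, 0.2 mL saline, ether anesthesia) into male Sprague-Dawley rats (225-300 g), brains were dissected into cortex, striatum and cerebellum, weighed and gamma-counted. % dose/gram calculated against diluted initial dose; regional ratio = % dose/gram of region divided by that of cerebellum.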

Rattus norvegicus [3] = experiment: Regional brain distribution of compound in rats striatum after an intravenous injection was measured at 30 min; format: ADME, organism-based; details: in vivo, 0.5 h; in short: as §2
Rattus norvegicus [4] = experiment: Biodistribution of compound in rats muscle after an intravenous injection was measured at 24 hr; format: ADME, organism-based, Muscle tissue; details: in vivo; in short: as §1
Rattus norvegicus [5] = experiment: Biodistribution of compound in rats lung after an intravenous injection was measured at 24 hr; format: ADME, organism-based; details: in vivo; in short: as §1
Rattus norvegicus [6] = experiment: Biodistribution of compound in rats heart after an intravenous injection was measured at 24 hr; format: ADME, organism-based; details: in vivo; in short: as §1
Rattus norvegicus [7] = experiment: Biodistribution of compound in rats spleen after an intravenous injection was measured at 24 hr; format: ADME, organism-based; details: in vivo; in short: as §1
Rattus norvegicus [8] = experiment: Biodistribution of compound in rats brain after an intravenous injection was measured at 24 hr; format: ADME, organism-based; details: in vivo
In short: (§3)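 Rats (male Sprague-Dawley, 225-300 g) given the 125I ligand (2-5 μCi, ~2200 Ci/mmol) in 0.2 mL saline via the femoral vein under ether anesthesia, then killed at set times. Whole brain removed, weighed and gamma-counted. % dose/organ is taken against diluted injectate aliquots. Mean of 3 rats ± std dev.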

Rattus norvegicus [9] = experiment: Biodistribution of compound in rats blood after an intravenous injection was measured at 24 hr; format: ADME, organism-based; details: in vivo; in short: as §1
Rattus norvegicus [10] = experiment: Regional brain distribution of compound in rats cerebellum after an intravenous injection was measured at 2 min; format: ADME, organism-based; details: in vivo; in short: as §2
Rattus norvegicus [11] = experiment: Biodistribution of compound in rats lung after an intravenous injection was measured at 1 hr; format: ADME, organism-based; details: in vivo; in short: as §1
Rattus norvegicus [12] = experiment: Biodistribution of compound in rats muscle after an intravenous injection was measured at 4 hr; format: ADME, organism-based, Muscle tissue; details: in vivo; in short: as §1
Rattus norvegicus [13] = experiment: Biodistribution of compound in rats muscle after an intravenous injection was measured at 2 min; format: ADME, organism-based, Muscle tissue; details: in vivo; in short: as §1
Rattus norvegicus [14] = experiment: Biodistribution of compound in rats brain after an intravenous injection was measured at 30 min; format: ADME, organism-based; details: in vivo, 0.5 h; in short: as §3
Rattus norvegicus [15] = experiment: Biodistribution of compound in rats skin after an intravenous injection was measured at 24 hr; format: ADME, organism-based, Zone of skin; details: in vivo; in short: as §1
Rattus norvegicus [16] = experiment: Biodistribution of compound in rats muscle after an intravenous injection was measured at 1 hr; format: ADME, organism-based, Muscle tissue; details: in vivo; in short: as §1
Rattus norvegicus [17] = experiment: Biodistribution of compound in rats liver after an intravenous injection was measured at 2 min; format: ADME, organism-based; details: in vivo; in short: as §1
Rattus norvegicus [18] = experiment: Biodistribution of compound in rats skin after an intravenous injection was measured at 4 hr; format: ADME, organism-based, Zone of skin; details: in vivo; in short: as §1
Rattus norvegicus [19] = experiment: Biodistribution of compound in rats brain after an intravenous injection was measured at 1 hr; format: ADME, organism-based; details: in vivo; in short: as §3
Rattus norvegicus [20] = experiment: Biodistribution of compound in rats thyroid after an intravenous injection was measured at 1 hr; format: ADME, organism-based, Thyroid gland; details: in vivo; in short: as §1
Rattus norvegicus [21] = experiment: Regional brain distribution of compound in rats cerebellum after an intravenous injection was measured at 4 hr; format: ADME, organism-based; details: in vivo; in short: as §2
Rattus norvegicus [22] = experiment: Biodistribution of compound in rats thyroid after an intravenous injection was measured at 2 min; format: ADME, organism-based, Thyroid gland; details: in vivo
In short: (§4)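 Male Sprague-Dawley rats (225-300 g), free access to food and water; under ether anesthesia, 0.2 mL saline containing [125I]-labeled ligand (2-5 μCi, ~2200 Ci/mmol) injected into femoral vein; killed by cardiac excision under ether at set times. […] removed, weighed, gamma-counted; % dose/organ from comparison with diluted aliquots of injectate; mean of 3 rats ± std dev.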

Rattus norvegicus [23] = experiment: Biodistribution ratio measured as the ratio of compound present in brain to that of blood at 30 minutes after intravenous injection; format: ADME, organism-based; details: 0.5 h
In short: (§5)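 Male Sprague-Dawley rats (225-300 g) given 0.2 mL saline containing [125I]-labeled ligand (2-5 μCi, ~2200 Ci/mmol) via femoral vein under ether anesthesia; sacrificed at set times by cardiac excision. Brain and blood weighed and gamma-counted against diluted injectate; ratio taken from % dose/gram values, 3 rats per time point.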

Rattus norvegicus [24] = experiment: Regional brain distribution of compound in rats striatum after an intravenous injection was measured at 4 hr; format: ADME, organism-based; details: in vivo; in short: as §2
Rattus norvegicus [25] = experiment: Biodistribution of compound in rats skin after an intravenous injection was measured at 1 hr; format: ADME, organism-based, Zone of skin; details: in vivo; in short: as §1
Rattus norvegicus [26] = experiment: Biodistribution of compound in rats thyroid after an intravenous injection was measured at 4 hr; format: ADME, organism-based, Thyroid gland; details: in vivo; in short: as §4
Rattus norvegicus [27] = experiment: (§6) Biodistribution ratio measured as the ratio of compound present in brain to that of blood at 4 hr after intravenous injection; format: ADME, organism-based; details: brain, 4 h; in short: as §5
[28] = as §6; format: ADME, organism-based; details: rat; in short: as §5

Biodistribution (Rattus norvegicus [1]): 0.015
Biodistribution (Rattus norvegicus [2]): 56.5
Biodistribution (Rattus norvegicus [3]): 7.09% and 5.23%
Biodistribution (Rattus norvegicus [4]): 0.201
Biodistribution (Rattus norvegicus [5]): 0.012
Biodistribution (Rattus norvegicus [6]): 0.001
Biodistribution (Rattus norvegicus [7]): 0.001
Biodistribution (Rattus norvegicus [8]): 0.001
Biodistribution (Rattus norvegicus [9]): 0.046
Biodistribution (Rattus norvegicus [10]): 1.03
Biodistribution (Rattus norvegicus [11]): 0.621
Biodistribution (Rattus norvegicus [12]): 1.17
Biodistribution (Rattus norvegicus [13]): 10.8
Biodistribution (Rattus norvegicus [14]): 0.798
Biodistribution (Rattus norvegicus [15]): 0.288
Biodistribution (Rattus norvegicus [16]): 8.59
Biodistribution (Rattus norvegicus [17]): 15.78
Biodistribution (Rattus norvegicus [18]): 1.14
Biodistribution (Rattus norvegicus [19]): 0.568
Biodistribution (Rattus norvegicus [20]): 0.059
Biodistribution (Rattus norvegicus [21]): 0.011
Biodistribution (Rattus norvegicus [22]): 0.121
Biodistribution (Rattus norvegicus [23]): 12.7%
Biodistribution (Rattus norvegicus [24]): 0.6
Biodistribution (Rattus norvegicus [25]): 7.42
Biodistribution (Rattus norvegicus [26]): 0.118
Biodistribution (Rattus norvegicus [27]): 5.23%
Kp at 4 h [28]: 5.23
SMILES: CN1CCc2cc(Cl)c(O)cc2[C@@H](c2cccc(I)c2)C1
